# Test: Pharmacokinetics of CK and its metabolite 20
# Assay type: in vivo, healthy Chinese volunteers
# Details: mean (SD)
# Outline: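 Healthy adults given one oral tablet dose fasting (overnight, or 10 h in a crossover food-effect arm); 30 subjects from the 100/200/400 mg groups were pooled with 24 from 200 mg fasting periods. Plasma was stored at −70°C, extracted with MTBE plus internal standards and assayed by LC-MS/MS. Cmax was observed and AUClast calculated by linear trapezoid, each divided by dose. The metabolite/parent ratio was also calculated. Genotyping used Sequenom MassARRAY, and log-transformed values were compared by one-way ANOVA.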
# [1] = ABCG2 rs3114018 AA (first line)
# [2] = ABCG2 rs3114018 AA (third line)
compound,measurement,setting,value
"CC(C)=CCC[C@](C)(O)[C@H]1CC[C@]2(C)[C@@H]1[C@H](O)C[C@@H]1[C@@]3(C)CC[C@H](O)C(C)(C)[C@@H]3CC[C@]12C [20(S)-PPD, 20(S)-protopanaxadiol]",Ratio 20(S)-PPD/CK Cmax/D,ABCG2 rs2725248 CC,0.74 (0.83) %
same,20(S)-PPD AUClast/D,[1],0.91 (0.71)
same,20(S)-PPD Cmax/D,[1],0.03 (0.02)
same,Ratio 20(S)-PPD/CK AUClast/D,[1],4.78 (4.26) %
same,Ratio 20(S)-PPD/CK Cmax/D,[1],0.96 (0.87) %
same,20(S)-PPD AUClast/D,[2],0.88 (0.92)
same,20(S)-PPD Cmax/D,[2],0.03 (0.03)
same,Ratio 20(S)-PPD/CK AUClast/D,[2],5.73 (8.96) %
same,Ratio 20(S)-PPD/CK Cmax/D,[2],1.25 (1.73) %
same,20(S)-PPD AUClast/D,ABCG2 rs3114018 CA,0.80 (0.73)
same,20(S)-PPD Cmax/D,ABCG2 rs3114018 CA,0.03 (0.03)
same,Ratio 20(S)-PPD/CK AUClast/D,ABCG2 rs3114018 CA,3.46 (4.62) %
same,Ratio 20(S)-PPD/CK Cmax/D,ABCG2 rs3114018 CA,1.17 (1.94) %
same,20(S)-PPD AUClast/D,ABCG2 rs6857600 CC,0.89 (0.83)
same,20(S)-PPD Cmax/D,ABCG2 rs6857600 CC,0.03 (0.03)
same,Ratio 20(S)-PPD/CK AUClast/D,ABCG2 rs6857600 CC,4.61 (6.81) %
same,Ratio 20(S)-PPD/CK Cmax/D,ABCG2 rs6857600 CC,1.26 (1.91) %
same,20(S)-PPD AUClast/D,ABCG2 rs6857600 TC,0.65 (0.64)
same,20(S)-PPD Cmax/D,ABCG2 rs6857600 TC,0.02 (0.02)
same,Ratio 20(S)-PPD/CK AUClast/D,ABCG2 rs6857600 TC,2.91 (3.24) %
same,Ratio 20(S)-PPD/CK Cmax/D,ABCG2 rs6857600 TC,0.75 (0.80) %
same,20(S)-PPD AUClast/D,ABCG2 rs6857600 TT,0.48 (0.53)
same,20(S)-PPD Cmax/D,ABCG2 rs6857600 TT,0.02 (0.02)
same,Ratio 20(S)-PPD/CK AUClast/D,ABCG2 rs6857600 TT,4.27 (5.76) %
same,Ratio 20(S)-PPD/CK Cmax/D,ABCG2 rs6857600 TT,0.95 (1.30) %
same,20(S)-PPD AUClast/D,ABCG2 rs12505410 GG,0.92 (0.62)
same,20(S)-PPD Cmax/D,ABCG2 rs12505410 GG,0.03 (0.02)
same,Ratio 20(S)-PPD/CK AUClast/D,ABCG2 rs12505410 GG,3.61 (2.83) %
same,Ratio 20(S)-PPD/CK Cmax/D,ABCG2 rs12505410 GG,0.90 (0.55) %
same,20(S)-PPD AUClast/D,ABCG2 rs12505410 GT,1.00 (0.74)
same,Ratio 20(S)-PPD/CK AUClast/D,ABCG2 rs12505410 GT,4.63 (5.21) %
same,Ratio 20(S)-PPD/CK Cmax/D,ABCG2 rs12505410 GT,1.36 (2.02) %
same,20(S)-PPD AUClast/D,ABCG2 rs12505410 TT,0.63 (0.82)
same,20(S)-PPD Cmax/D,ABCG2 rs12505410 TT,0.02 (0.03)
same,Ratio 20(S)-PPD/CK AUClast/D,ABCG2 rs12505410 TT,4.03 (7.68) %
same,Ratio 20(S)-PPD/CK Cmax/D,ABCG2 rs12505410 TT,0.97 (1.54) %
same,20(S)-PPD AUClast/D,ABCG2 rs17731799 GG,0.91 (0.71)
same,20(S)-PPD Cmax/D,ABCG2 rs17731799 GG,0.03 (0.02)
same,Ratio 20(S)-PPD/CK AUClast/D,ABCG2 rs17731799 GG,4.78 (4.26) %
same,Ratio 20(S)-PPD/CK Cmax/D,ABCG2 rs17731799 GG,0.96 (0.87) %
same,20(S)-PPD AUClast/D,ABCG2 rs17731799 GT,0.82 (0.77)
same,20(S)-PPD Cmax/D,ABCG2 rs17731799 GT,0.03 (0.03)
same,Ratio 20(S)-PPD/CK AUClast/D,ABCG2 rs17731799 GT,3.65 (5.14) %
same,Ratio 20(S)-PPD/CK Cmax/D,ABCG2 rs17731799 GT,1.28 (2.16) %
same,20(S)-PPD AUClast/D,ABCG2 rs17731799 TT,0.80 (0.85)
same,20(S)-PPD Cmax/D,ABCG2 rs17731799 TT,0.03 (0.03)
same,Ratio 20(S)-PPD/CK AUClast/D,ABCG2 rs17731799 TT,4.76 (7.86) %
same,Ratio 20(S)-PPD/CK Cmax/D,ABCG2 rs17731799 TT,1.08 (1.53) %
same,20(S)-PPD AUClast/D,CFTR rs213950 AG,0.91 (0.99)
same,20(S)-PPD Cmax/D,CFTR rs213950 AG,0.03 (0.04)
same,Ratio 20(S)-PPD/CK AUClast/D,CFTR rs213950 AG,4.96 (7.34) %
same,Ratio 20(S)-PPD/CK Cmax/D,CFTR rs213950 AG,1.45 (2.26) %
same,20(S)-PPD AUClast/D,CFTR rs213950 GG,0.64 (0.54)
same,20(S)-PPD Cmax/D,CFTR rs213950 GG,0.02 (0.02)
same,Ratio 20(S)-PPD/CK AUClast/D,CFTR rs213950 GG,2.67 (3.18) %
same,Ratio 20(S)-PPD/CK Cmax/D,CFTR rs213950 GG,0.64 (0.66) %
same,20(S)-PPD AUClast/D,CFTR rs213968 CC,0.64 (0.55)
same,20(S)-PPD Cmax/D,CFTR rs213968 CC,0.02 (0.02)
same,Ratio 20(S)-PPD/CK AUClast/D,CFTR rs213968 CC,2.81 (3.33) %
same,Ratio 20(S)-PPD/CK Cmax/D,CFTR rs213968 CC,0.65 (0.69) %
same,20(S)-PPD AUClast/D,CFTR rs213968 CT,0.90 (0.98)
same,20(S)-PPD Cmax/D,CFTR rs213968 CT,0.03 (0.04)
same,Ratio 20(S)-PPD/CK AUClast/D,CFTR rs213968 CT,4.70 (7.26) %
same,Ratio 20(S)-PPD/CK Cmax/D,CFTR rs213968 CT,1.40 (2.23) %
same,20(S)-PPD AUClast/D,CFTR rs213968 TT,0.97 (0.49)
same,20(S)-PPD Cmax/D,CFTR rs213968 TT,0.04 (0.02)
same,Ratio 20(S)-PPD/CK AUClast/D,CFTR rs213968 TT,5.87 (7.37) %
same,Ratio 20(S)-PPD/CK Cmax/D,CFTR rs213968 TT,1.40 (1.51) %
same,20(S)-PPD AUClast/D,CFTR rs213976 GG,1.12 (0.43)
same,20(S)-PPD Cmax/D,CFTR rs213976 GG,0.04 (0.02)
same,Ratio 20(S)-PPD/CK AUClast/D,CFTR rs213976 GG,7.39 (8.42) %
same,Ratio 20(S)-PPD/CK Cmax/D,CFTR rs213976 GG,1.68 (1.73) %
same,20(S)-PPD AUClast/D,CFTR rs213976 GT,0.83 (0.78)
same,20(S)-PPD Cmax/D,CFTR rs213976 GT,0.03 (0.03)
same,Ratio 20(S)-PPD/CK AUClast/D,CFTR rs213976 GT,4.01 (4.96) %
same,Ratio 20(S)-PPD/CK Cmax/D,CFTR rs213976 GT,1.32 (2.08) %
same,20(S)-PPD AUClast/D,CFTR rs213976 TT,0.74 (0.87)
same,20(S)-PPD Cmax/D,CFTR rs213976 TT,0.02 (0.03)
same,Ratio 20(S)-PPD/CK AUClast/D,CFTR rs213976 TT,3.63 (6.72) %
same,Ratio 20(S)-PPD/CK Cmax/D,CFTR rs213976 TT,0.81 (1.29) %
same,20(S)-PPD AUClast/D,CFTR rs1042077 GG,0.97 (0.49)
same,20(S)-PPD Cmax/D,CFTR rs1042077 GG,0.04 (0.02)
same,Ratio 20(S)-PPD/CK AUClast/D,CFTR rs1042077 GG,5.87 (7.37) %
same,Ratio 20(S)-PPD/CK Cmax/D,CFTR rs1042077 GG,1.40 (1.51) %
same,20(S)-PPD AUClast/D,CFTR rs1042077 GT,0.92 (0.99)
same,20(S)-PPD Cmax/D,CFTR rs1042077 GT,0.03 (0.04)
same,Ratio 20(S)-PPD/CK AUClast/D,CFTR rs1042077 GT,4.85 (7.37) %
same,Ratio 20(S)-PPD/CK Cmax/D,CFTR rs1042077 GT,1.44 (2.26) %
same,20(S)-PPD AUClast/D,CFTR rs1042077 TT,0.68 (0.55)
same,20(S)-PPD Cmax/D,CFTR rs1042077 TT,0.02 (0.02)
same,Ratio 20(S)-PPD/CK AUClast/D,CFTR rs1042077 TT,2.95 (3.37) %
same,Ratio 20(S)-PPD/CK Cmax/D,CFTR rs1042077 TT,0.68 (0.70) %
same,20(S)-PPD AUClast/D,CFTR rs2106155 AA,1.09 (0.41)
same,20(S)-PPD Cmax/D,CFTR rs2106155 AA,0.04 (0.02)
same,Ratio 20(S)-PPD/CK AUClast/D,CFTR rs2106155 AA,7.22 (7.81) %
same,Ratio 20(S)-PPD/CK Cmax/D,CFTR rs2106155 AA,1.67 (1.60) %
same,20(S)-PPD AUClast/D,CFTR rs2106155 CA,0.88 (0.82)
same,20(S)-PPD Cmax/D,CFTR rs2106155 CA,0.04 (0.03)
same,Ratio 20(S)-PPD/CK AUClast/D,CFTR rs2106155 CA,4.03 (5.36) %
same,Ratio 20(S)-PPD/CK Cmax/D,CFTR rs2106155 CA,1.39 (2.26) %
